In ChEMBL document CHEMBL1153166, “Synthesis and anticancer activities of ageladine A and structural analogs” (Bioorg Med Chem Lett, 2010):
pIC50: −log10 of the molar value. Calls of active or inactive are those of the source. No cut-off for these calls is given here.

Columns and labels:
[1] = target: T1, 72 kDa type IV collagenase (Homo sapiens, UniProt P08253); test: Inhibition of MMP2 at 5 uM
Target sequence in this assay (P08253 110-660 limits assumed): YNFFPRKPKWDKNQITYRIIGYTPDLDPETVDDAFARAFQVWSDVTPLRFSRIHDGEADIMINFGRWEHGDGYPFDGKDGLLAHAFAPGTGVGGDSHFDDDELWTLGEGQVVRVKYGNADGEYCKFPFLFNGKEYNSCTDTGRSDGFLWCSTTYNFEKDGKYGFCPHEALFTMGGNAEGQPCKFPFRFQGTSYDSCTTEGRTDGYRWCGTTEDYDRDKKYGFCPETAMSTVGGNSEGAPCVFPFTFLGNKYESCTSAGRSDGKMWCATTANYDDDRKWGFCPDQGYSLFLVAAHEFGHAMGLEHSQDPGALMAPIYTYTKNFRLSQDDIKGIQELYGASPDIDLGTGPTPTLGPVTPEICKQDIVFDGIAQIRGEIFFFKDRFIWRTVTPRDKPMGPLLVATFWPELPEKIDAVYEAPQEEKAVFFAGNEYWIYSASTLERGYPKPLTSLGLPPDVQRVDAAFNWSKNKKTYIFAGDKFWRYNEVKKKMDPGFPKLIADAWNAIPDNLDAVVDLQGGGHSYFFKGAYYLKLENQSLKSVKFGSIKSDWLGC

[2] = target: T1, 72 kDa type IV collagenase; test: Inhibition of MMP2 at 50 uM
Target sequence in this assay (P08253 110-660 limits assumed): as above

[3] = tested on: U-266; test: Cytotoxicity against human U266 cells assessed as reduction of cell viability at 10 uM after 48 hrs by MTS assay; format: functional, cell-based
Method in brief: (§1)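 Multiple myeloma cells were exposed to compound at a single concentration for 48 h, alongside a DMSO vehicle control. Viability was then read by MTS assay. Each value is the mean of three determinations, deviating <10% from the mean.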

[4] = tested on: U-266; test: Cytotoxicity against human U266 cells assessed as reduction of cell viability at 1 uM after 48 hrs by MTS assay; format: functional, cell-based; method in brief: as §1
[5] = tested on: KMS-11; test: Cytotoxicity against human KMS11 cells assessed as reduction of cell viability at 1 uM after 48 hrs by MTS assay; format: functional, cell-based; method in brief: as §1
[6] = tested on: RPMI-8226; test: Cytotoxicity against human RPMI8226 cells assessed as reduction of cell viability at 1 uM after 48 hrs by MTS assay; format: functional, cell-based; method in brief: as §1
[7] = tested on: MDA-MB-435; test: Cytotoxicity against human MDA-MB-435 cells assessed as reduction of cell viability after 48 hrs by MTS assay; format: functional, cell-based; details: MDA-MB-435, 48 h
Method in brief: (§2)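 IC50 from cell viability read by MTS assay run to the manufacturer's protocol, after 48 h exposure to compound. Each value is the mean of three determinations, deviating <10% from the mean.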

[8] = tested on: RPMI-8226; test: Cytotoxicity against human RPMI8226 cells assessed as reduction of cell viability at 10 uM after 48 hrs by MTS assay; format: functional, cell-based; method in brief: as §1
[9] = tested on: KMS-11; test: Cytotoxicity against human KMS11 cells assessed as reduction of cell viability at 10 uM after 48 hrs by MTS assay; format: functional, cell-based; method in brief: as §1
[10] = tested on: A2058; test: Cytotoxicity against human A2058 cells assessed as reduction of cell viability after 48 hrs by MTS assay; format: functional, cell-based; details: A2058, 48 h; method in brief: as §2
[11] = tested on: DU-145; test: Cytotoxicity against human DU145 cells assessed as reduction of cell viability after 48 hrs by MTS assay; format: functional, cell-based; details: for pIC50: DU-145, 48 h; method in brief: as §2
[12] = target: T1, 72 kDa type IV collagenase; test: Inhibition of MMP2
Target sequence in this assay (P08253 whole entry): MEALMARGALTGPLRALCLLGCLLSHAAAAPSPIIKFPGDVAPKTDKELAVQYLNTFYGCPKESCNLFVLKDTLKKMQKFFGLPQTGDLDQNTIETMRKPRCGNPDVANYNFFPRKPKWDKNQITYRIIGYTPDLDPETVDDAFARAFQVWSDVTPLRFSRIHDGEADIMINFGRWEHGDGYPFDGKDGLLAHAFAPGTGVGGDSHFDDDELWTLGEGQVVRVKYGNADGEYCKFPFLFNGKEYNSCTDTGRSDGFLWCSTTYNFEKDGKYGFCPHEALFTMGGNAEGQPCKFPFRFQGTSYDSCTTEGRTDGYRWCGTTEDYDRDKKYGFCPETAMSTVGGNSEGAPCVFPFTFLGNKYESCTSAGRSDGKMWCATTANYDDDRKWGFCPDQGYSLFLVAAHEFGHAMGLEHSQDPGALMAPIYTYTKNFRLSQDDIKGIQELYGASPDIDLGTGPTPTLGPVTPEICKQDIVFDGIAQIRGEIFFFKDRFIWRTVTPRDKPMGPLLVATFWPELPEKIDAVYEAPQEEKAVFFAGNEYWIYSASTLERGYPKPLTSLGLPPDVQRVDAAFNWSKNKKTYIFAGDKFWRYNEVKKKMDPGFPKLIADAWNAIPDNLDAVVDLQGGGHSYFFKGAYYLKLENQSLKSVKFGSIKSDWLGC

Row | inhibition [1] [%] | inhibition [2] [%] | pIC50 [12] | SMILES | Activity [3] | Activity [4] | Activity [5] | Activity [6] | pIC50 [7] | Activity [8] | Activity [9] | pIC50 [10] | Activity [11] | pIC50 [11]
1 | 27 | 54 |  | NC1=NC2C=CC=NC(c3ccc(Cl)cc3)=C2N1 (stereo not drawn) | Active | Active | Active | Active | 5.44 | Active | Active | 5.29 | Dose-dependent effect | 5.21
2 | 20 |  |  | Nc1nc2ccnc(-c3cccc4ccccc34)c2[nH]1 |  |  |  |  |  |  |  |  |  | 
3 | 27 | 60 |  | CC(C)CC1=C2NC(N)=NC2C=CC=N1 (stereo not drawn) | Active | Active | Active | Active | 5.54 | Active | Active | 5.39 | Dose-dependent effect | 5.37
4 |  |  | 5.77 | Nc1nc2c(-c3cc(Br)c(Br)[nH]3)nccc2[nH]1 [AGELADINE A] |  |  |  |  |  |  |  |  |  | 
5 | 28 | 52 |  | CC(C)C1=C2NC(N)=NC2C=CC=N1 (stereo not drawn) | Active | Active | Active | Active | 5.17 | Active | Active | 5.02 | Dose-dependent effect | 5.12
6 | 25 | 17 |  | CC(C)c1nccc2nc(N)[nH]c12 |  |  |  |  |  |  |  |  |  | 
7 | 9 | 40 |  | Nc1nc2ccnc(C3CCCCC3)c2[nH]1 |  |  |  |  |  |  |  |  |  | 
8 | 23 | 53 |  | NC1=NC2C=CC=NC(C3CCCCC3)=C2N1 (stereo not drawn) | Active | Active | Active | Active | 5.47 | Active | Active | 5.35 | Dose-dependent effect | 5.30
9 | 31 | 22 |  | CC(C)Cc1nccc2nc(N)[nH]c12 |  |  |  |  |  |  |  |  |  | 

Row | SMILES | inhibition [1] [%] | inhibition [2] [%] | pIC50 [12] | Activity [3] | Activity [4] | Activity [5] | Activity [6] | pIC50 [7] | Activity [8] | Activity [9] | pIC50 [10] | Activity [11] | pIC50 [11]
10 | Nc1nc2ccnc(-c3c[nH]c4ccccc34)c2[nH]1 | 25 | 26 |  |  |  |  |  |  |  |  |  |  | 
